In ChEMBL document CHEMBL1149913, “De novo design of nonpeptidic compounds targeting the interactions between interferon-alpha and its cognate cell surface receptor” (J Med Chem, 2008):
Calls of active or inactive are those of the source. The calls are words filed in the database; no cut-off is given here.

Legend:
[1] = molecular target: T1, Interferon alpha/beta receptor 1 (Homo sapiens) (UniProt P17181); assay: Activity at IFNAR in human Daudi cells assessed as induction of stat1 tyrosine phosphorylation at 100 umol after 5 to 30 mins; assay type: cell-based
T1 sequence (whole entry): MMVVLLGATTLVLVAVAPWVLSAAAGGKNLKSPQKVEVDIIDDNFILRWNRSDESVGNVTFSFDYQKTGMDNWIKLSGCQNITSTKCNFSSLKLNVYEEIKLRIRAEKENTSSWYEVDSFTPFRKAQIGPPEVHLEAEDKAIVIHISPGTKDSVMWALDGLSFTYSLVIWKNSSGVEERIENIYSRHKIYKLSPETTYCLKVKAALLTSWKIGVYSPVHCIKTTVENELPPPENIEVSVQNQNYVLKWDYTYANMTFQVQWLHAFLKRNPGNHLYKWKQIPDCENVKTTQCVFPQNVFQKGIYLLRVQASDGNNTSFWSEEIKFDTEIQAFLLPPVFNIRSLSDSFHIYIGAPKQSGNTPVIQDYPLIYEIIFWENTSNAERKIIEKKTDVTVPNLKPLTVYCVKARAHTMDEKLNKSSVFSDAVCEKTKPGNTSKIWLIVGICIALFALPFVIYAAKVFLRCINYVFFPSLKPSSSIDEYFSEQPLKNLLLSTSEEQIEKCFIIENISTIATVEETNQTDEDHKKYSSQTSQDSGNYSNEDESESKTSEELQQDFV

[2] = molecular target: T1, Interferon alpha/beta receptor 1 (Homo sapiens); assay: Antagonist activity at IFNAR in human Daudi cells assessed as inhibition of IFN-inducible Stat1 tyrosine phosphorylation by SDS-PAGE; assay type: functional, cell-based
How it was run: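 Daudi cells were left untreated or exposed to IFN alfacon-1 (100 pg) for 15 min, with or without compound (dose–response 20–100 µM). Lysates were run on SDS-PAGE, transferred to nitrocellulose and immunoblotted for phospho-Stat1. Membranes were stripped and reprobed for total Stat1, or β-actin served as the loading control.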

[3] = molecular target: T1, Interferon alpha/beta receptor 1 (Homo sapiens); assay: Antagonist activity at IFNAR in human Daudi cells assessed as reduction of IFN-inducible Stat1:Stat3-pIRE complex formation at 100 umol by electrophoretic mobility shift assay; assay type: functional, cell-based
[4] = molecular target: T1, Interferon alpha/beta receptor 1 (Homo sapiens); assay: Antagonist activity at IFNAR in human Daudi cells assessed as reduction of IFN-inducible Stat1:Stat1-pIRE complex formation at 100 umol by electrophoretic mobility shift assay; assay type: functional, cell-based

Row | Structure (SMILES) | Activity [1] | further results
1 | COCCNc1cc(OCCN(C)C)nc(OCCCN)n1 | inactive | –
2 | CN(C)CCSc1ccc(-c2cc(-c3cccs3)nc(SCCN(C)C)n2)cc1 | inactive | Activity [2]: Dose-dependent effect; Activity [3]: Active; Activity [4]: Active
3 | CC(C)OCCCNc1cc(OCCN(C)C)nc(Oc2ccc(CCN)cc2)n1 | inactive | –
4 | CCOc1cc(N(C)C)nc(NCCCOC(C)C)n1 | inactive | –
5 | CCOc1cc(OCCN(C)C)nc(NCCCOC(C)C)n1 | inactive | –
6 | COCCNc1cc(OCCN(C)C)nc(OCCN)n1 | inactive | –
7 | CC(C)OCCCNc1cc(OCCN(C)C)nc(OCCCN)n1 | inactive | –
8 | CC(C)OCCCNc1nc(OCCCCN)cc(OCCN(C)C)n1 | inactive | –
9 | COCCNc1nc(OCCCCN)cc(OCCN(C)C)n1 | inactive | –
10 | COCCNc1cc(OC(C)C)nc(OC(C)C)n1 | inactive | –
11 | CC(C)OCCCNc1nc(OCCCCNC(=N)N)cc(OCCN(C)C)n1 | inactive | –
12 | CN(C)CCSc1ccc(-c2cc(-c3ccco3)nc(SCCN(C)C)n2)cc1 | inactive | Activity [2]: Dose-dependent effect; Activity [3]: Active; Activity [4]: Active
13 | COCCNc1cc(OCCN(C)C)nc(OCCNC(=N)N)n1 | inactive | –
14 | CC(C)OCCCNc1nc(OCCN(C)C)cc(OC(C)C)n1 | inactive | –
15 | CC(C)OCCCNc1cc(OCCN(C)C)nc(OCCCNC(=N)N)n1 | inactive | –
16 | CCOc1cc(OCCCN)nc(NCCCOC(C)C)n1 | inactive | –
17 | COCCNc1nc(OCCCCNC(=N)N)cc(OCCN(C)C)n1 | inactive | –
18 | CC(C)OCCCNc1nc(OCCN)cc(OCCN(C)C)n1 | inactive | –
19 | COCCNc1cc(OCCN(C)C)nc(Oc2ccc(CCN)cc2)n1 | inactive | –
20 | CC(C)OCCCNc1nc(OCCCN)cc(OC(C)C)n1 | inactive | –
21 | CCOc1cc(OCCCCN)nc(NCCCOC(C)C)n1 | inactive | –
22 | CC(C)Oc1cc(OCCN(C)C)nc(OCCN(C)C)n1 | inactive | –
23 | CCOc1cc(OCCN(C)C)nc(OCCN(C)C)n1 | inactive | –
24 | CN(C)CCSc1nccc(-c2ccco2)n1 | inactive | –
25 | COCCNc1cc(OCCN(C)C)nc(OCCCNC(=N)N)n1 | inactive | –
26 | CN(C)CCSc1nccc(-c2cccs2)n1 | inactive | –
